Results from ChEMBL document CHEMBL2029222, “Synthesis and biological evaluation of a class of 5-benzylidene-2-phenyl-thiazolinones as potent 5-lipoxygenase inhibitors” (Bioorg Med Chem, 2012).

Assays:
[1] = molecular target: T1, Polyunsaturated fatty acid 5-lipoxygenase (Homo sapiens) (UniProt P09917); test: Inhibition of 5-lipoxygenase in cell free S100 freshly isolated human PMNL cells assessed as assessed as residual activity at 10 uM preincubated for 15 mins measured after 10 mins by HPLC analysis relative to control
T1 sequence (whole entry): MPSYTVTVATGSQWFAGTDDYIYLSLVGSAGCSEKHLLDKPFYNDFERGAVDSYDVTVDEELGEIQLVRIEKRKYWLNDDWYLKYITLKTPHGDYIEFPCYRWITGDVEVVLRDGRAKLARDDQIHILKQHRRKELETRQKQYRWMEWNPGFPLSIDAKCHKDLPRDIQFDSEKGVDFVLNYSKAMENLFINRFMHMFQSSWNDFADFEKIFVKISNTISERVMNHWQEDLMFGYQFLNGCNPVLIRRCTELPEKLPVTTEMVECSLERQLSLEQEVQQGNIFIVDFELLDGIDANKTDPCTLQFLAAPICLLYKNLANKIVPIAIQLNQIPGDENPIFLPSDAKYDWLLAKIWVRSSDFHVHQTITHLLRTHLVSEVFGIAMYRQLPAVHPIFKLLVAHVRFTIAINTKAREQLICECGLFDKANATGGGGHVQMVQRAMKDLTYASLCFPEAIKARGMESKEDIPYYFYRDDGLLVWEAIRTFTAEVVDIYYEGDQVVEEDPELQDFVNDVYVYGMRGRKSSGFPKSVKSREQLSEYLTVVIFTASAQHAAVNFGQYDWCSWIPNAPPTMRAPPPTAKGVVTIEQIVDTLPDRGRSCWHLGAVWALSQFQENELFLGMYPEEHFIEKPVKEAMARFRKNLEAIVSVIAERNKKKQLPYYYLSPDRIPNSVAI
Summary of the method: (§1)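 Human donor PMNL in PBS with 1 mM EDTA plus protease inhibitors, sonicated, spun 100,000g 70 min at 4 °C. S100 equivalent to 7.5 × 10^6 cells in PBS pH 7.4, 1 mM EDTA, 1 mM ATP; compound or DMSO 15 min at 4 °C, then 20 µM AA plus 2 mM CaCl2, 10 min at 37 °C. Methanol stop; products by HPLC; n≥3, mean ± SE.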

[2] = molecular target: T1, Polyunsaturated fatty acid 5-lipoxygenase (Homo sapiens); test: Inhibition of 5-lipoxygenase in human polynuclear leukocytes assessed as residual activity at 1 uM preincubated for 15 mins measured after 10 mins by HPLC analysis relative to control; format: cell-based
Summary of the method: (§2)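 Freshly isolated human PMNL (5 × 10^6 per mL PBS pH 7.4, 1 mg/mL glucose, 1 mM CaCl2) preincubated with compounds 15 min at 37 °C, then stimulated with A23187 (2.5 µM) plus AA (20 µM) for 10 min. Methanol stop, PGB1 internal standard; LTB4, all-trans isomers and 5-H(P)ETE per 10^6 cells by HPLC. n≥3, mean ± SE.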

U-937 [3] = test: Cytotoxicity against human U937 cells assessed as LDH leakage at 30 uM after 48 hrs by microplate reader assay relative to control; format: cell-based; conditions: u-937, 48 h
U-937 [4] = test: Cytotoxicity against human U937 cells assessed as cell viability after 48 hrs by WST-1 assay; format: cell-based; conditions: U-937, 48 h
Summary of the method: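 U937 cells (10^4 per well, RPMI with 10% FCS, 37 °C, 5% CO2) treated with increasing compound concentrations for 48 h in 10% FCS; mitochondrial metabolic activity read by WST-1 kit protocol. IC50 for viability loss; at least three experiments, mean ± SE.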

[5] = molecular target: T2, Polyunsaturated fatty acid 5-lipoxygenase (Homo sapiens, UniProt P09917); test: Inhibition of 5-lipoxygenase in cell free S100 freshly isolated human PMNL cells assessed as inhibition of 5-LO product formation preincubated for 15 mins measured after 10 mins by HPLC analysis
T2 sequence (P09917 whole entry): T1 sequence (whole entry)

[6] = molecular target: T1, Polyunsaturated fatty acid 5-lipoxygenase (Homo sapiens); test: Inhibition of 5-lipoxygenase in human polynuclear leukocytes assessed as residual activity at 10 uM preincubated for 15 mins measured after 10 mins by HPLC analysis relative to control; format: cell-based; summary of the method: as §2
[7] = molecular target: T2, Polyunsaturated fatty acid 5-lipoxygenase; test: Inhibition of 5-lipoxygenase in human polynuclear leukocytes assessed as inhibition of A23187-stimulated 5-LO product formation preincubated for 15 mins measured after 10 mins by HPLC analysis; format: cell-based
[8] = molecular target: T1, Polyunsaturated fatty acid 5-lipoxygenase (Homo sapiens); test: Inhibition of 5-lipoxygenase in cell free S100 freshly isolated human PMNL cells assessed as assessed as residual activity at 1 uM preincubated for 15 mins measured after 10 mins by HPLC analysis relative to control; summary of the method: as §1

| SMILES | Activity (U-937 [3]) | IC50 (U-937 [4]) | other results |
| --- | --- | --- | --- |
| COc1ccc(/C=C2\SC(c3ccc(OC)cc3)=NC2=O)cc1 |  |  | Activity [1]: 38.8%; Activity [2]: 21.4% |
| COc1ccc(C2=NC(=O)/C(=C/c3ccc(C)cc3)S2)cc1 | 15.8% | > 30 µM |  |
| COc1ccc(C2=NC(=O)/C(=C/c3cc4ccccc4[nH]3)S2)cc1 |  |  | IC50 [5]: 0.57 µM; Activity [1]: 21.4%; Activity [6]: 20.5%; IC50 [7]: 0.67 µM |
| COc1ccc(/C=C2\SC(c3ccc4ccccc4c3)=NC2=O)cc1 | 4.1% | > 30 µM |  |
| COc1ccc(/C=C2\SC(c3cccc(NC(=O)C45CC6CC(CC(C6)C4)C5)c3)=NC2=O)cc1 | 8.4% | > 30 µM |  |
| COc1ccc(/C=C2\SC(c3ccc(N)cc3)=NC2=O)cc1 |  |  | Activity [2]: 72.9%; Activity [8]: 37.2% |
| COc1ccc(/C=C2\SC(c3ccc(C)cc3)=NC2=O)cc1 | 2.7% | > 30 µM |  |
| O=C1N=C(c2ccc(Cl)cc2)S/C1=C\c1ccc(Oc2ccccc2)cc1 | 12% | > 30 µM |  |
| COc1ccc(/C=C2\SC(c3ccc(Cl)cc3)=NC2=O)c2ccccc12 | 12.2% | > 30 µM |  |
| CC(=O)N(O)C/C=C/c1cccc(Oc2ccccc2)c1 | 0.8% | > 30 µM | Activity [1]: < 10%; Activity [6]: < 10% |
| COc1ccc(/C(C)=C2\SC(c3ccc(C)cc3)=NC2=O)cc1 | 106% | 12.1 µM |  |
| CCCOc1ccc(/C=C2\SC(c3ccc(Cl)cc3)=NC2=O)cc1 | 48.9% | 21.1 µM |  |
